Assays:
Trypanosoma cruzi [1] = test: Antiparasitic activity against Trypanosoma cruzi 320I04 epimastigotes […] after 72 hrs; type: functional, organism-based
In short: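 Free parasite forms (T. cruzi 320I04 epimastigotes; L. chagasi MHOM/BR/74/PP75 promastigotes) exposed to compounds for 72 h at 27 °C. IC50/IC90 taken as the concentrations giving 50% or 90% growth inhibition. Values are representative of one experiment out of three.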

Trypanosoma cruzi [2] = test: Antiparasitic activity against Trypanosoma cruzi 320I04 intracellular amastigotes infected in african green monkey Vero cells after 72 hrs; type: functional, organism-based; details: 320I04, Vero
Leishmania chagasi = test: Antiparasitic activity against Leishmania chagasi MHOM/BR/74/PP75 promastigotes infected in human THP1 cells after 72 hrs; details: MHOM/BR/74/PP75, THP-1, 72 h
[3] = Cytotoxicity against african green monkey Vero cells after 72 hrs by MTT assay; type: cell-based; details: chlorocebus sabaeus
In short: (§1)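 Vero or transformed THP-1 cells exposed to a 3-fold compound dilution series, in triplicate, for 72 h at 37 °C. Toxicity read by MTT reduction. CC50/CC90 taken as the concentrations killing 50% or 90% of cells. Values are representative of one experiment out of three.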

[4] = Cytotoxicity against human THP1 cells after 72 hrs by MTT assay; type: cell-based; details: THP-1 cells; in short: as §1
[5] = Selectivity index, ratio of CC50 for african green monkey Vero cells to IC50 for Trypanosoma cruzi 320I04 epimastigotes; type: functional
In short: (§2)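 SI calculated as Vero CC50 divided by T. cruzi IC50, or THP-1 CC50 divided by L. chagasi IC50. Both values come from 72 h exposures: parasites at 27 °C, mammalian cells at 37 °C with MTT read-out.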

[6] = Selectivity index, ratio of CC50 for african green monkey Vero cells to IC50 for Trypanosoma cruzi 320I04 intracellular amastigotes; type: functional
[7] = Selectivity index, ratio of CC50 for human THP1 cells to IC50 for Leishmania chagasi MHOM/BR/74/PP75 promastigotes; type: functional, THP-1; in short: as §2

| Structure (SMILES) | IC50 (Trypanosoma cruzi [1]) [µM] | IC90 (Trypanosoma cruzi [1]) [µM] | IC50 (Trypanosoma cruzi [2]) [µM] | IC90 (Trypanosoma cruzi [2]) [µM] | IC50 (Leishmania chagasi) [µM] | IC90 (Leishmania chagasi) [µM] | CC50 at 72 h [3] [µM] | CC90 at 72 h [3] [µM] | CC50 at 72 h [4] [µM] | CC90 at 72 h [4] [µM] | Ratio CC50/IC50 [5] | Ratio CC50/IC50 [6] | Ratio CC50/IC50 [7] |
| --- | --- | --- | --- | --- | --- | --- | --- | --- | --- | --- | --- | --- | --- |
| Clc1ccc([C@@H]2C[C@@H]3Cc4ccc5ccccc5c4N2O3)cc1 | 38.8 | 105 | 16.2 | 83.4 | 35.4 | 43.1 | 287 | > 300 | > 300 | > 300 | 7.4 | >17.7 | >8.5 |
| Clc1ccc([C@@H]2C[C@@H]3Cc4ccc5ccccc5c4N2O3)c(Cl)c1 | 52.7 | > 250 | > 250 | > 250 | 22.1 | 45.8 | 55 | > 250 | > 250 | > 250 | 1 | <0.2 | >11.3 |
| Clc1cccc([C@@H]2C[C@@H]3Cc4ccc5ccccc5c4N2O3)c1 | 12.6 | 80.1 | 13.1 | > 100 | 32.7 | > 300 | > 300 | > 300 | > 300 | > 300 | >23.8 | >22.9 | >9.2 |
| Fc1ccc([C@@H]2C[C@@H]3Cc4ccc5ccccc5c4N2O3)cc1 | 90.5 | > 300 | > 100 | > 100 | 70.4 | 113 | > 300 | > 300 | > 300 | > 300 | >3.3 | >3 | >4.3 |
| c1ccc([C@@H]2C[C@@H]3Cc4ccc5ccccc5c4N2O3)cc1 | 11.5 | > 350 | > 100 | > 100 | 21.2 | 175 | 72.9 | > 350 | > 350 | > 350 | 6.3 | <0.7 | >16.5 |
| Brc1cccc([C@@H]2C[C@@H]3Cc4ccc5ccccc5c4N2O3)c1 | 17.5 | 82.3 | 18.4 | 76.3 | 10.4 | 31.3 | > 250 | > 250 | > 250 | > 250 | >14.3 | >13.6 | >24 |
| Clc1ccccc1[C@@H]1C[C@@H]2Cc3ccc4ccccc4c3N1O2 | 100 | 293 | > 100 | > 100 | 184 | > 300 | 37.2 | > 300 | > 300 | > 300 | 0.4 | <0.4 | >1.6 |
| COc1cccc([C@@H]2C[C@@H]3Cc4ccc5ccccc5c4N2O3)c1 | 82.7 | > 300 | 89.6 | > 100 | 16.4 | 49.5 | > 300 | > 300 | > 300 | > 300 | >3.6 | >3.3 | >18.3 |

Second part, led by results:

| IC50 (Trypanosoma cruzi [1]) [µM] | IC90 (Trypanosoma cruzi [1]) [µM] | IC50 (Trypanosoma cruzi [2]) [µM] | IC90 (Trypanosoma cruzi [2]) [µM] | IC50 (Leishmania chagasi) [µM] | IC90 (Leishmania chagasi) [µM] | Structure (SMILES) | CC50 at 72 h [3] [µM] | CC90 at 72 h [3] [µM] | CC50 at 72 h [4] [µM] | CC90 at 72 h [4] [µM] | Ratio CC50/IC50 [5] | Ratio CC50/IC50 [6] | Ratio CC50/IC50 [7] |
| --- | --- | --- | --- | --- | --- | --- | --- | --- | --- | --- | --- | --- | --- |
| 14 | 48.5 | 24.3 | > 30 | 17.9 | 58.7 | COc1cccc([C@@H]2C[C@H](O)Cc3ccc4ccccc4c3N2)c1 | 97.6 | > 200 | 195 | > 300 | 7 | 4 | 10.9 |
| 16.5 | 42.7 | 33.4 | > 30 | 41.4 | 134 | Cc1cccc([C@@H]2C[C@H](O)Cc3ccc4ccccc4c3N2)c1 | 87.4 | > 250 | 89.9 | 116 | 5.3 | 2.6 | 2.2 |
| 17 | 44.1 | > 100 | > 100 | 35.2 | 41.2 | Cc1cccc([C@@H]2C[C@@H]3Cc4ccc5ccccc5c4N2O3)c1 | > 300 | > 300 | > 300 | > 300 | >17.6 | >3 | >8.5 |
| 10.7 | 19.4 | > 100 | > 100 | 18.3 | 55.7 | O[C@@H]1Cc2ccc3ccccc3c2N[C@H](c2cccc(Br)c2)C1 | 49.5 | > 250 | 41.7 | > 250 | 4.6 | 0.5 | 2.3 |
| 10.2 | 15.9 | 9.9 | 29.7 | 18.5 | 37.1 | O[C@@H]1Cc2ccc3ccccc3c2N[C@H](c2ccc(Br)cc2)C1 | 66.1 | > 200 | 79 | > 200 | 6.5 | 6.7 | 4.3 |

— ChEMBL document CHEMBL1154008, “Synthesis and in vitro activity of new tetrahydronaphtho[1,2-b]azepine derivatives against Trypanosoma cruzi and Leishmania chagasi parasites” (Bioorg Med Chem Lett, 2009)
